From PubChem
Shown are actives, neighbours in structure and some others; about 4.5% of the full set was active somewhere.
TAAR1 agonist = human TAAR1 agonism | Q96RJ0 | 360,000 compounds, 0.99% hits | activation, % at 3 µM | CHO RD-HGA16 TAAR1, Fluo-8 calcium fluorescence; vehicle wells 0%, saturating PEA agonist 100%;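 active = activation above the mean activation of all test compounds in the run plus 3 SD, cut at about 38% in these data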
Target sequence (Q96RJ0 whole entry, looked up): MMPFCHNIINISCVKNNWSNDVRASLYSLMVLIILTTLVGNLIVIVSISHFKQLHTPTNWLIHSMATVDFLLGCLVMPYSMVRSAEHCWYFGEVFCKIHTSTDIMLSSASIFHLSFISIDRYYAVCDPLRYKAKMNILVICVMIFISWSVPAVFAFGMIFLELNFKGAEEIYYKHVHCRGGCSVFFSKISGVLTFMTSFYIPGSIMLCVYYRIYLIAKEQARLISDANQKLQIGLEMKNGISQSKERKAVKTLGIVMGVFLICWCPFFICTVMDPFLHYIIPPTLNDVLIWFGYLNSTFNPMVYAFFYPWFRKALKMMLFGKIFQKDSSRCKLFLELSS
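test system = CHO RD-HGA16 cells carrying human TAAR1 plus Gα16 | schedule = 17-24 h seeding, 75 min 37 °C dye, 30 min RT | compound dosing = 3 µM single concentration | control set = DMSO and PEA EC100 | replicates = n 1 | signal = Fluo-8 fluorescence, 5 s baseline then 140 s kinetic read | measure = percent activation vs PEA EC100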
GPR7 antag = blocks human GPR7 receptor signaling; P48145; GPR7-expressing cells, fluorescence antagonist assay; inhibition, % at 4.4 µM; 290,000 compounds, 1.1% hits; AID 1861; in the data active = inhibition above about 16%, passing the limit was not always enough;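 also: cells stimulated with the agonist NPW; 0% = agonist with vehicle and 100% = vehicle without agonist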
Target sequence (P48145 whole entry, looked up): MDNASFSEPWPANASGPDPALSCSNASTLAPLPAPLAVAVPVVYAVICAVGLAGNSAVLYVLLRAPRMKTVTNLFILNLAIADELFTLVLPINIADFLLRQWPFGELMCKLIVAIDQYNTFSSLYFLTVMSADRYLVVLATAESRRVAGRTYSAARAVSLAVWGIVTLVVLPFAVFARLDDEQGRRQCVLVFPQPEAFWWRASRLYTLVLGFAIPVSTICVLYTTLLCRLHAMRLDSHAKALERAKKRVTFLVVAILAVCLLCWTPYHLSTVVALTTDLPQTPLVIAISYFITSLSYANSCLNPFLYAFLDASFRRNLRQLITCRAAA
TAAR1 antagonist = antagonists of human TAAR1 | CHO RD-HGA16 TAAR1, Fluo-8 calcium fluorescence, antagonist | AID 624466 | inhibition, % at 3 µM | 360,000 compounds, 1.5% hits | Q96RJ0;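 active = inhibition above a per-plate cutoff, the mean inhibition of test compounds on that plate plus 3 SD, cut at about 49% in these data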;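 also: 0% = DMSO plus EC80 beta-PEA response and 100% = DMSO alone without agonist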
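Assay system: CHO-derived RD-HGA16 cells stably expressing human TAAR1 plus Gα16. Timing: 140 s kinetic read after compound, 140 s after agonist. Technique: kinetic Fluo-8 calcium fluorescence measurement. Measure: % inhibition of agonist calcium response.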
OX1R antag-1 = blocks the human orexin 1 receptor; 330,000 compounds, 1.8% hits; inhibition, % at 6.6 µM; OX1R-expressing cells, FRET antagonist read-out; AID 485270; O43613; in the data active = inhibition mostly above about 38%, no sharp cut-off; inactive = mostly below about 40%;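 also: 0% = agonist challenge alone and 100% = reference antagonist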
OX1R antag-2 = blocks the human orexin 1 receptor; inhibition, % at 5 µM; O43613; CHO/OX1R cells, Fluo-8 calcium fluorescence, orexin A; AID 434989; 330,000 compounds, 0.43% hits;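 active = inhibition above its plate's threshold, mean inhibition of all tested compounds on the plate plus 3 SD, cut at about 37% in these data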;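 also: 0% = orexin A challenge wells and 100% = SB-334867-A antagonist wells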
CHO parental Ca = counter-screen: ATP calcium response change in parental CHO cells; inhibition, % at 5.6 µM; AID 463079; parental CHO-K1, ATP-induced calcium, Fluo-8 fluorescence; 330,000 compounds, 0.63% hits;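 active = inhibition above that plate's mean sample inhibition plus 3 SD, cut at about 26% in these data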;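 also: 0% = ATP-challenged DMSO wells and 100% = DMSO wells without ATP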
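Material – parental CHO cells · Reagent – ATP stimulus · Compound – single nominal dose of 5.6 µM per compound · Detection – Fluo-8 fluorescence · Read-out basis – percent inhibition of calcium signal · Controls – ATP-challenged DMSO wells low, unchallenged DMSO wells high · Repeats – no replicates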
TAAR1 ag conf = human TAAR1 agonism, confirmed | CHO RD-HGA16 TAAR1, Fluo-8 calcium fluorescence; scaled: DMSO 0%, maximal phenethylamine 100% | shares compounds with TAAR1 agonist | 2,400 compounds, 82% hits | AID 651783 | activation, % at 3 µM;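 active = activation above a cutoff set at the run's mean compound activation plus 3 SD, cut at about 39% in these data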
Ga16 nonsel ag = nonselective agonism, TAAR1 counter-screen; CHO-Ga16 parental, Fluo-8 calcium fluorescence; normalized to maximal ATP response, DMSO zero; 2,400 compounds, 50% hits; activation, % at 3 µM; AID 651787; shares compounds with TAAR1 agonist;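 active = activation above the run cutoff, the mean activation over all tested wells plus 3 SD, cut at about 12% in these data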;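 also: 0% = DMSO wells and 100% = maximal ATP response on the peak over basal ratio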
TAAR1 desensitize = human TAAR1 agonist that also desensitizes the receptor. shares compounds with TAAR1 agonist. 2,400 compounds, 46% hits. inhibition, % at 3 µM. CHO RD-HGA16 hTAAR1, Fluo-8 calcium, beta-PEA response inhibition;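 active = inhibition above the run cutoff, the mean inhibition of all test compounds plus 3 SD, cut at about 49% in these data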;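 also: beta-PEA stimulus applied at its EC80; loss of beta-PEA calcium signal after compound pretreatment read as receptor desensitization; 0% = DMSO with beta-PEA at EC80 and 100% = DMSO alone without agonist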
Ga16 nonsel ant = nonselective Ga16 antagonism, counter-screen; shares compounds with TAAR1 agonist; CHO-Ga16 ATP-induced calcium, Fluo-8 fluorescence; inhibition, % at 3 µM; 2,400 compounds, 39% hits; AID 651952;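 active = inhibition above the plate's mean compound inhibition plus 3 SD, computed per plate, cut at about 22% in these data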;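 also: 0% = EC80 ATP with DMSO and 100% = DMSO wells without ATP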
The depositor's hits bear a star; . = no result shown.

SMILES	TAAR1 agonist	GPR7 antag	TAAR1 antagonist	OX1R antag-1	OX1R antag-2	CHO parental Ca	TAAR1 ag conf	Ga16 nonsel ag	TAAR1 desensitize	Ga16 nonsel ant
Cc1cc(C)c(OCCCCNCc2ccccc2)c(Cl)c1	48*	0	-8	2	-8	-7	48*	22*	23	24*
COc1ccc(C[C@H]2CN3C(=NC[C@@H]3Cc3ccccc3)N2CCNC(=O)c2ccc(C)c(Br)c2)cc1	.	19	.	6	1	-14	.	.	.	.
CCCC[C@H](CN(N=O)[C@@H](Cc1ccccc1)CN(C)N=O)N(CCc1ccccc1)N=O	57*	11	24	16	-33	-17	64*	0	23	14
COc1ccc(N/C(=C\C(=O)c2ccccc2)c2ccccc2)cc1OC	-1	.	3	.	.	.	.	.	.	.
CC1CCCCN1S(=O)(=O)Cc1ccccc1Cl (stereo not drawn)	2	-17	-6	.	.	.	.	.	.	.
CC1Cc2ccccc2N1C(=O)CN1CCN(Cc2ccccc2)CC1 (stereo not drawn)	2	3	-27	-8	-7	-8	.	.	.	.
CCc1nnc(NC(=O)c2ccc(COc3ccccc3C)o2)s1	1	-2	-13	7	-4	-8	.	.	.	.
O=C(N[C@@H](Cc1cccnc1)C(=O)N1CCC[C@H]1C(=O)NCCc1ccccc1Cl)c1ccc(Cl)c(Cl)c1	71*	.	91*	.	.	.	84*	5	103*	21
C[C@H]1Cn2cnc(C(=O)N(C)Cc3ccccc3)c2C(=O)N1	-1	.	-5	.	.	.	.	.	.	.
Cc1ccc(N=Nc2c(N)[nH]n3c(=O)cc(C)nc23)cc1	-1	-9	4	8	-16	-8	.	.	.	.
CC(=O)c1sc2nc(SCC(=O)NCCc3ccccc3)[nH]c(=O)c2c1C	90*	-17	43	4	-3	-10	97*	19*	56*	-1
CC(C)C[C@H]1COc2cc(Br)ccc2S(=O)(=O)N1Cc1ccc(F)cc1F	3	.	-26	.	.	.	.	.	.	.
O=C(NCCc1ccccc1)C(=O)NCC1OCCN1S(=O)(=O)c1ccc([N+](=O)[O-])cc1 (stereo not drawn)	47*	13	28	24	-6	-9	73*	2	22	9
O=C(O)C1CCCCC1C(=O)NCCc1ccc(Cl)cc1 (stereo not drawn)	70*	7	17	19	-20	1	54*	0	7	5
CCC1(c2ccc(F)cc2)NC(=O)N(CC(=O)N2c3ccccc3CC2C)C1=O (stereo not drawn)	76*	.	28	5	12	-14	84*	47*	43	30*
COc1cc(C(=O)NC(=S)NNC(=O)[C@H]2C[C@@H]2c2ccccc2)cc(OC)c1OC	74*	-12	-7	6	-19	-7	37	43*	24	14
COc1ccccc1N(Cc1ccccc1)S(=O)(=O)c1cccc(C(=O)Nc2ccc(C(C)=O)cc2)c1	1	3	10	37	4	-9	.	.	.	.
CCCCCCCCCCCCCCC(O)C[N+](C)(CCO)CCO (stereo not drawn)	54*	.	77*	.	.	.	18	4	36	30*
CC(C)(C)C1CCc2onc(C(=O)NC3CCCC3)c2C1 (stereo not drawn)	45*	-11	-24	8	-29	-23	71*	39*	9	5
COc1cc(C(=O)Nc2ccc(C)cc2)c2ccccc2n1	1	30	2	2	-12	-11	.	.	.	.
COc1ccc(S(=O)(=O)n2nc(OC(=O)c3cccs3)cc2N)cc1	53*	-1	-6	44	-12	-2	20	5	6	14
Cc1ccc2nc(-c3cccc(Cl)c3)c(Cc3cccc(Cl)c3)n2c1	0	.	-4	.	.	.	.	.	.	.
Cc1cn2c(=O)c3ncn(C4OC(CO)C(O)C4O)c3n(C)c2n1 (stereo not drawn)	0	.	11	.	.	.	.	.	.	.
COc1cc(/C=C/C(=O)OCC(=O)NCCc2ccc(F)cc2)ccc1OC(F)F	7	.	24	11	-27	-20	.	.	.	.
CC1CCN(C2=C(NS(=O)(=O)c3ccccc3)C(=O)c3ccccc3C2=O)CC1	-4	-24	-1	62	-32	-26	.	.	.	.
SMILES	TAAR1 agonist	GPR7 antag	TAAR1 antagonist	OX1R antag-1	OX1R antag-2	CHO parental Ca	TAAR1 ag conf	Ga16 nonsel ag	TAAR1 desensitize	Ga16 nonsel ant
O=C(NCc1ccco1)c1cc(-c2ccccc2)on1	10	0	3	5	-8	2	.	.	.	.
CCOC(=O)c1cnn(-c2nc(SC)nc3sc4c(c23)CCCC4)c1N	85*	-3	84*	12	26	-3	13	15*	31	40*
CN(C)c1ccc(N=C/C=C2\N(C)c3ccccc3C2(C)C)cc1	47*	-4	9	44	-19	-13	74*	14*	41	19
O=C(Cn1cnc2ccccc21)NCc1ccccc1	3	-14	8	2	13	-16	.	.	.	.
CNc1nc(-c2ccc3c(c2)CCN3C(=O)c2ccccc2F)c(C)s1	-2	-13	25	16	-17	-6	.	.	.	.
C#C[C@]1(O)CCC2C3CCC4=Cc5oncc5CC4(C)C3CCC21C (stereo partly drawn)	62*	.	76*	26	-17	15	60*	43*	54*	36*
CN(CCc1ccccc1)c1cc2c(c3c1ccn3C)C1CCC2O1 (stereo not drawn)	78*	.	69*	.	.	.	94*	2	78*	5
CCCOc1ccc(-c2c(C(=O)N/N=C(\C)c3cccs3)nnn2-c2nonc2N)cc1	53*	-12	-20	7	-22	-13	56*	22*	2	4
CC(C)(C)c1ccc(S(=O)(=O)NC(=O)C2(C)CCN2C(=O)C2(c3ccccc3)CC2)cc1 (stereo not drawn)	15	.	-18	.	.	.	.	.	.	.
COC(=O)C1=NN(C(=O)c2cccc(Br)c2)C(O)(c2ccc(Cl)cc2)C1 (stereo not drawn)	93*	-13	71*	50*	-1	-12	95*	67*	76*	62*
Cc1cnc(C(=O)NNC(=O)c2ccc(Br)cc2)cn1	1	.	4	9	6	-12	.	.	.	.
